# Assay outcomes (PubChem BioAssay)
# GSK3 alpha inh – human GSK-3 alpha kinase inhibition; P49840; AID 2650; inhibition, % at 10 µM; ADP-Glo luminescence, 60 min; actives 0.1% (n = 320,000);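 active = more than half of replicates show inhibition above 20%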;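 also: GST-tagged GSK-3 alpha with peptide substrate and 25 µM ATP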
# GSK3beta inhib – blocks human GSK3beta kinase activity; GST-GSK3beta kinase, ADP-Glo luminescence, 60 min; active compounds read low; activity score (negative = inhibition), % at 10 µM; actives 0.038% (n = 300,000);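 active = more than half of replicate wells score below -50%, meaning over 50% inhibition versus plate controls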
# Target sequence (P49841 whole entry, looked up): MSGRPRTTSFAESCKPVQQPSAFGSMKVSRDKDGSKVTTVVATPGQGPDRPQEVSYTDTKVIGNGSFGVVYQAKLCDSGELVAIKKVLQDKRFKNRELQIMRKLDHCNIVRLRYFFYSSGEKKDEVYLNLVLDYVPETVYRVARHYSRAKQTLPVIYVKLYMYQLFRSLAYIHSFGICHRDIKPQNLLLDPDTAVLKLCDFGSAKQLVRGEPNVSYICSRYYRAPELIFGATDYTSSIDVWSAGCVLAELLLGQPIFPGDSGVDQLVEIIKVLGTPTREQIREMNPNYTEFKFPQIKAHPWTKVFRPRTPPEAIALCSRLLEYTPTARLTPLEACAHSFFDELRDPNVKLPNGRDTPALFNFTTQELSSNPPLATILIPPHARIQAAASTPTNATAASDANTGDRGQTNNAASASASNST
#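 Test system – GST-tagged human GSK3beta kinase, cell-free · Incubation – 60 min enzyme reaction, room temperature · Signal – ADP-Glo luminescence · Also added – peptide substrate and ATP at 25 µM · Controls – DMSO neutral wells and GW8510 at 20 µM as positive · Buffer or medium – Tris/MgCl2 kinase buffer · Measure – Luminescence-derived activity versus plate DMSO and GW8510 wells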
# STK33 inh – human STK33 kinase inhibition; purified STK33, MBP phosphorylation, ADP-Glo luminescence; inhibition, % at 10 µM; actives 0.073% (n = 320,000);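 active = inhibition at or above 25%, using the most active replicate where run in duplicate; inactive = inhibition below 25%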
# DYRK1A inh – inhibitors of rat Dyrk1A kinase. inhibition, % at 12.5 µM. AID 504441. ADP-Glo luminescence, NFATc1 peptide. actives 0.43% (n = 310,000); in the data active = inhibition above about 50%
# CDK5 inh – CDK5/p35 (human) kinase inhibition | actives 0.01% (n = 330,000) | inhibition, % at 10 µM | Recombinant CDK5/p35, ADP-Glo luminescence, 60 min;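 active = highest replicate inhibition of at least 50% and at least 75% of replicates reaching 50%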
# ADP-Glo artifact – counter-screen for Dyrk1A inhibitors: ADP-Glo luciferase artifacts. shares compounds with DYRK1A inh. ADP-Glo luciferase artifact assay, no Dyrk1A, luminescence. AC50, µM (top dose mostly 12 µM). 1,300 tested, under 10 active. AID 588348;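 active = fitted half-maximal dose AC50 no more than ten times the top valid tested dose, with luminescence dropping as dose rises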
# A number is an active result; 0 = inactive; - = no result shown. Only a selection was taken, and hits are over-represented in it overall.
SMILES,GSK3 alpha inh,GSK3beta inhib,STK33 inh,DYRK1A inh,CDK5 inh,ADP-Glo artifact
Cc1ccc(S(=O)(=O)/N=C2\C=C(Nc3cccc(C(=O)O)c3)C(=O)c3ccccc32)c(C)c1,0,0,0,76,0,0
O=C(NC1CCOCC1)C1CCC(=O)N(Cc2ccc(Cl)cc2)C1 (stereo not drawn),0,0,0,-,0,-
Cc1ccc(-n2c(=O)c3c4c(sc3n3c(=S)[nH]nc23)CCC4)cc1,0,0,0,0,0,-
O=C(/C=C/c1ccccc1)Nc1cccnc1Oc1ccccc1F,0,0,0,51,0,0
O=C1CCN2C=Nc3cccc4ccc1c2c34,0,0,0,73,0,0
CCOC(=O)c1nnn(-c2nonc2N)c1-c1cccc2ccccc12,0,0,0,0,0,-
CC(C)(CNC(=S)NCCc1ccccc1)CNC(=S)NCCc1ccccc1,-,0,-,0,0,-
CCCc1cc(C(=O)OCC(=O)N2CCN(c3ccc(OC)cc3)CC2)sc1C,0,-,0,0,0,-
Cc1cccc(CNc2ncnc3ccc(-c4ccoc4)cc23)c1,0,-,0,66,0,0
CCCC1CCc2[nH]nc(C(=O)NN)c2C1 (stereo not drawn),0,-,0,0,0,-
Cc1ccccc1C(=O)N1CCN(c2ccc(NC(=O)c3cccc(OC(C)C)c3)cc2)CC1,0,0,0,60,0,0
CC(C)S(=O)(=O)C1=NSC2=NC(=O)/C(=C\c3ccc(-c4ccccc4)o3)C(=N)N21,0,0,0,0,0,-
O=c1c2c3c(sc2n2c(=S)[nH]nc2n1-c1ccccc1)CCC3,0,0,0,55,0,0
c1ccc2sc(NN=C3CCCCCC3)nc2c1,0,0,0,62,0,0
Cn1c(C(=O)NCC2CCCO2)cc2c(=O)n(C)c3ccccc3c21 (stereo not drawn),0,0,0,55,0,0
O=C(Nc1nc2ccccc2s1)c1ccccc1,0,0,0,0,0,-
CNC(=O)CCC(=O)Nc1ccc(C)cc1,-,0,0,0,0,-
Cn1c(C(=O)N2CCCC2)cc2c(=O)n(C)c3ccccc3c21,-,-,-,75,0,0
CC(C)C(=O)Nc1c2c(nn1-c1ccc(F)cc1)CS(=O)(=O)C2,0,0,0,0,0,-
CCCCCCCCN1[C@@H](CC(C)=O)c2cc(C(F)(F)F)ccc2S1(=O)=O,0,0,0,0,0,-
Cn1c(C(=O)NCc2ccccn2)cc2c(=O)n(C)c3ccccc3c21,-,0,0,0,0,-
O=C1C=C(c2ccc3c(c2)OCO3)CCC1,0,0,0,66,0,0
CC(C)S(=O)(=O)C1=NSC2=NC(=O)/C(=C\c3ccc(-c4cccc(C(=O)O)c4)o3)C(=N)N21,-,-,-,65,0,0
N#C/C(=C/c1ccc(O)c(O)c1)c1nc2ccccc2[nH]1,0,0,0,67,0,0
NC(=O)CC(NC(=O)c1cccc(Br)c1)c1ccc(N2CCN(c3ccccn3)CC2)c([N+](=O)[O-])c1 (stereo not drawn),0,0,0,54,0,0
SMILES,GSK3 alpha inh,GSK3beta inhib,STK33 inh,DYRK1A inh,CDK5 inh,ADP-Glo artifact
Cc1ccc(CNC(=O)c2cc3c(=O)n(C)c4ccccc4c3n2C)o1,-,0,0,62,0,0
COc1cc(/C=N/n2c(-c3cc(C)[nH]n3)n[nH]c2=S)cc(OC)c1OC,0,0,0,0,0,-
Cc1ccc(S(=O)(=O)/N=C2\C=C(Nc3cccc(C(=O)O)c3)C(=O)c3ccccc32)cc1,0,0,0,51,0,0
COc1ccc(/C(C)=N/NC(=O)c2cc(C)[nH]n2)c(OC)c1,0,0,0,0,0,-
CCCCCCCCN1[C@@H](CC(=O)OC)c2cc(C(F)(F)F)ccc2S1(=O)=O,0,0,0,50,0,0
N#C/C(=C\c1cccs1)c1nc2ccccc2[nH]1,0,0,0,0,0,-
CN(C)S(=O)(=O)c1cccc2c1C(=O)c1ccccc1C2=O,0,0,0,0,0,-
COc1c(C)cccc1C(=O)Nc1ccc(N2CCN(C(=O)c3ccccc3C)CC2)cc1,0,0,0,0,0,-
Cn1c(C(=O)N2CCN(c3ncccn3)CC2)cc2c(=O)n(C)c3ccccc3c21,-,0,0,0,0,-
Cc1nn(C(C)C(=O)NC2CCC(C)CC2)c(=O)c2nn(-c3ccccc3)c(C)c12 (stereo not drawn),0,0,0,0,0,-
